One series deals with T1, mScn (Mus musculus, UniProt P11672).
T1 sequence (P11672 with tags, fused parts or gaps): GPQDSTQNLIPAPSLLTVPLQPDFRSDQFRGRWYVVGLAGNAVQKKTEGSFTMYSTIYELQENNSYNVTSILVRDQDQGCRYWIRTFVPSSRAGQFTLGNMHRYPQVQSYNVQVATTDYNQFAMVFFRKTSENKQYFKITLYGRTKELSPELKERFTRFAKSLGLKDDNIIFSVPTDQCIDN
Briefly: 1H-15N Trosy HSQC NMR screening and titration on mScn. In kind it is binding. To be noted: FDA-approved drugs library and Vanderbilt discovery library; peak shifts of mScn. In outline:
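15N-labelled mScn was expressed in E. coli BL21(DE3) as a 6His-GB1 fusion, and the GB1 tag was cleaved with HRV3C. Screening used pools of 12 compounds (1 μl each of 10 mM DMSO stock) with 20 μM mScn in 100 mM sodium phosphate pH 6.0, 5 vol% D2O and 2 vol% DMSO. Hits were re-tested singly, then titrated with 50 μM mScn (5 vol% DMSO) at protein:ligand ratios from 1:0 to 1:10.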

For series [1] the following is noted: ref Gleiter and Mörike, 2002; Buter et al., 1999; cited from earlier work.
The conditions of series [2]: ref Gleiter and Mörike, 2002; Buter et al., 1999; cited from earlier work. This is another data set of the same source.
A further series has as its target hScn. To be noted: read-out: binding affinity; ref Goetz et al., 2002; Hohlbaum et al., 2018; cited from earlier work.
Series [3] can be described thus: Isothermal titration calorimetry. In kind it is binding. A digest of the protocol: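 Monomeric hScn C87S (and mutants) was expressed in E. coli on M9 medium and purified by Ni-NTA and size exclusion. The protein sat in the cell and the test compound in the syringe, both in matched 100 mM sodium phosphate pH 6.0 with 2% DMSO. Runs were at 25°C and 750 rpm: a 0.4 μL first injection, then at least 19 injections of 2 μL spaced 150 s. A ligand-into-buffer reference titration was run.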

“Also recorded” adds a separate entry of the source. Read-outs that look alike come from different tables or passages of the source.

Regarding `CCOc1nc2cccc(C(=O)O)c2n1Cc1ccc(-c2ccccc2-c2nc(=O)o[nH]2)cc1` [azilsartan], the “NMR screening / titration result in words” value on mScn is given as “identified hits”. As for `CCOc1nc2cccc(C(=O)O)c2n1Cc1ccc(-c2ccccc2-c2nnn[nH]2)cc1` [candesartan], the “NMR screening / titration result in words” value at mScn was “tightest binding; also recorded: medium to low affinity”. In addition, in series [1], the plasma protein binding entry is reported as “exceeding 99%”. The maximal plasma concentration result in series [2] was “around 0.227 μM”.

Consider `O=C(N[C@H]1COC(=O)[C@@H](NC(=O)c2cccc(O)c2O)COC(=O)[C@@H](NC(=O)c2cccc(O)c2O)COC1=O)c1cccc(O)c1O` [enterobactin], for which the Kd at hScn was 0.41 ± 0.11 nM. For `CCCCC(=O)N(Cc1ccc(-c2ccccc2-c2nnn[nH]2)cc1)[C@H](C(=O)O)C(C)C` [valsartan], the “NMR screening / titration result in words” value at mScn was “identified hits”.

B1: Y138A: hScn_C87S point mutant, best performing loss of binding mutant (protein, UniProt P80188 21-198, looked up, variant C87S Y138A)
Neutrophil …: QDSTSDLIPAPPLSKVPLQQNFQDNQFQGKWYVVGLAGNAILREDKDPQKMYATIYELKEDKSYNVTSVLFRKKKCDYWIRTFVPGSQPGEFTLGNIKSYPGLTSYLVRVVSTNYNQHAMVFFKKVSQNREYFKITLAGRTKELTSELKENFIRFSKSLGLPENHIVFPVPIDQCIDG
For B1, in series [3] (ITC, candesartan), the “increase of KD (decrease in binding affinity) compared to wild type” value is given as “fivefold”.

B2: T54R: hScn_C87S point mutant, best performing gain of binding mutant (protein, UniProt P80188 21-198, looked up, variant C87S T54R)
Neutrophil …: QDSTSDLIPAPPLSKVPLQQNFQDNQFQGKWYVVGLAGNAILREDKDPQKMYARIYELKEDKSYNVTSVLFRKKKCDYWIRTFVPGSQPGEFTLGNIKSYPGLTSYLVRVVSTNYNQHAMVFFKKVSQNREYFKITLYGRTKELTSELKENFIRFSKSLGLPENHIVFPVPIDQCIDG
Take B2: the Kd was determined as 115 nM in series [3] (read-out: ITC KD1, first binding event, value in nM) and 3500 nM in series [3] (read-out: ITC- KD2, second binding event).

Values taken from PMC13201524 (Journal of structural biology, 2025).
